Measured values published in ChEMBL document CHEMBL4145481, “Synthesis and biological evaluation of novel bavachinin analogs as anticancer agents” (Eur J Med Chem, 2018).

Tests used:
[1] = test system: A549; assay: Cytotoxicity against human A549 cells assessed as growth inhibition at 50 uM after 48 hrs by SRB assay relative to control; format: functional; details: A549, 48 h, read-out: GI
Method in brief: (§1)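 SRB growth-inhibition run in RPMI-1640/10% FBS at 37°C, 5% CO₂. Cell lines were seeded (PC-3 7000, MCF-7 8000, A549 7500, HCT-116 7000/well) and attached 24 h. The treatment series included 50 μM, with 48 h exposure. Cells were cold-TCA fixed and stained with 0.4% SRB. Dye was solubilized in 10 mM Tris pH 10.4 and read at 540 nm against untreated control.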

[2] = test system: PC-3; assay: Cytotoxicity against human PC3 cells assessed as growth inhibition at 50 uM after 48 hrs by SRB assay relative to control; format: functional; details: PC-3, 48 h, read-out: GI; method in brief: as §1
[3] = test system: MCF7; assay: Cytotoxicity against human MCF7 cells assessed as growth inhibition at 50 uM after 48 hrs by SRB assay relative to control; format: functional; details: MCF7, 48 h, read-out: GI; method in brief: as §1
[4] = test system: HCT-116; assay: Cytotoxicity against human HCT116 cells assessed as growth inhibition at 50 uM after 48 hrs by SRB assay relative to control; format: functional; details: HCT-116, 48 h, read-out: GI; method in brief: as §1
[5] = test system: A549; assay: Cytotoxicity against human A549 cells assessed as growth inhibition after 48 hrs by SRB assay; format: functional, cell-based; details: A549, 48 h
Method in brief: (§2)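 Cells were grown in RPMI-1640 with 10% FBS and penicillin/streptomycin at 37°C, 5% CO₂. Seeding was PC-3 7000, MCF-7 8000, A549 7500 and HCT-116 7000 cells/well, with 24 h attachment. Cells were exposed to 1, 5, 10, 30 and 50 μM for 48 h, with a 5-fluorouracil reference. Cells were TCA-fixed (1 h, 4°C) and stained with 0.4% SRB. Bound dye was dissolved in 10 mM Tris pH 10.4 and read at 540 nm. IC50 came from the concentration-response.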

[6] = test system: PC-3; assay: Cytotoxicity against human PC3 cells assessed as growth inhibition after 48 hrs by SRB assay; format: functional, cell-based; details: PC-3, 48 h; method in brief: as §2
[7] = test system: HCT-116; assay: Cytotoxicity against human HCT116 cells assessed as growth inhibition after 48 hrs by SRB assay; format: functional, cell-based; details: HCT-116, 48 h; method in brief: as §2
[8] = test system: MCF7; assay: Cytotoxicity against human MCF7 cells assessed as growth inhibition after 48 hrs by SRB assay; format: functional, cell-based; details: MCF7, 48 h; method in brief: as §2
[9] = biological target: T1, Peroxisome proliferator-activated receptor gamma (Mus musculus, UniProt P37238); assay: Agonist activity at mouse PPARgamma expressed in 293T cells by dual luciferase reporter gene assay; format: cell-based
T1 sequence (P37238 whole entry): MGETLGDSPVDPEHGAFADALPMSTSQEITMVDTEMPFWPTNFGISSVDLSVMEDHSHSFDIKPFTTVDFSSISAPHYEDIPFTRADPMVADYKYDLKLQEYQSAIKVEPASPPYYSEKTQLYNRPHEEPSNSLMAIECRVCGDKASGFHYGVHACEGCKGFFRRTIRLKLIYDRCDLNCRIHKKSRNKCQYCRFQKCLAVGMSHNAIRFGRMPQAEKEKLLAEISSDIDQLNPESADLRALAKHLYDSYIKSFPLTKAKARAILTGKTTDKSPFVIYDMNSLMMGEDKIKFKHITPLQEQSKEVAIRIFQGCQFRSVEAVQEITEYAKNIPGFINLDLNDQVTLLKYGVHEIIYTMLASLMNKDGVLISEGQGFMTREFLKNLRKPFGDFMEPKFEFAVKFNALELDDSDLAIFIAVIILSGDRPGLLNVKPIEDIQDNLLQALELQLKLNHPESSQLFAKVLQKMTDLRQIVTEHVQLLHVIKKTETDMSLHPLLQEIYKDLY

EC50 [9] [µM] | SMILES | inhibition of growth at 50 µM [1] [%] | inhibition of growth at 50 µM [2] [%] | inhibition of growth at 50 µM [3] [%] | inhibition of growth at 50 µM [4] [%] | IC50 [5] [µM] | IC50 [6] [µM] | IC50 [7] [µM] | IC50 [8] [µM]
– | CCCOc1ccc([C@@H]2CC(=O)c3cc(CC=C(C)C)c(OC)cc3O2)cc1 | 43 | 54 | 60 | 63 | – | – | – | –
– | COc1ccc([C@@H]2C/C(=N/OCc3cn(-c4cc(OC)c(OC)c(OC)c4)nn3)c3cc(CC=C(C)C)c(OC)cc3O2)cc1 | 28 | 36 | 45 | 29 | – | – | – | –
– | CCOc1ccc([C@@H]2CC(=O)c3cc(CC=C(C)C)c(OC)cc3O2)cc1 | 37 | 60 | 57 | 65 | – | – | – | –
– | COc1cc2c(cc1CC=C(C)C)[C@H](O)C[C@@H](c1ccc(O)cc1)O2 | 48 | 13 | 49 | 37 | – | – | – | –
– | COc1cc2c(cc1CC=C(C)C)/C(=N/NC(N)=O)C[C@@H](c1ccc(O)cc1)O2 | 77 | 67 | 93 | 87 | 25.3 | 27.7 | 24.3 | 19.5
0.43 | COc1cc2c(cc1CC=C(C)C)C(=O)C[C@@H](c1ccc(OC(=O)c3ccc([N+](=O)[O-])cc3)cc1)O2 | – | – | – | – | – | – | – | –
– | COc1cc2c(cc1CC=C(C)C)C(=O)C[C@@H](c1ccc(Oc3ccc(F)cc3)cc1)O2 | 27 | 19 | 37 | 29 | – | – | – | –
– | COc1ccc([C@@H]2C/C(=N/OCc3cn(-c4cccnc4Cl)nn3)c3cc(CC=C(C)C)c(OC)cc3O2)cc1 | 58 | 44 | 35 | 47 | – | – | – | –
– | COc1ccc([C@@H]2CC(=O)c3cc(CC=C(C)C)c(OC)cc3O2)cc1 | 45 | 58 | 65 | 68 | – | – | – | –
– | COc1ccc([C@@H]2C/C(=N/OCc3cn(-c4cccc(CO)c4)nn3)c3cc(CC=C(C)C)c(OC)cc3O2)cc1 | 43 | 34 | 42 | 27 | – | – | – | –
– | COc1ccc([C@@H]2C/C(=N/OCc3cn(-c4ccc(C(=O)c5ccccc5)cc4)nn3)c3cc(CC=C(C)C)c(OC)cc3O2)cc1 | 34 | 40 | 41 | 52 | – | – | – | –
– | CCCCOc1ccc([C@@H]2CC(=O)c3cc(CC=C(C)C)c(OC)cc3O2)cc1 | 37 | 48 | 57 | 60 | – | – | – | –
– | COc1cc2c(cc1CC=C(C)C)/C(=N/O)C[C@@H](c1ccc(O)cc1)O2 | 80 | 81 | 93 | 99 | 11.4 | 31.6 | 29.7 | 23.6
0.78 | COc1cc2c(cc1CC=C(C)C)C(=O)C[C@@H](c1ccc(OC(C)=O)cc1)O2 | – | – | – | – | – | – | – | –
